A word on the pIC50: it is −log10 of the IC50, conventionally taken in molar units.

The nature of data set [1]: Selectivity index, ratio of IC50 for cytotoxicity against bovine MDBK cells to IC50 for Trypanocidal activity against Trypanosoma brucei rhodesiense.
Data set [2] in a line: Selectivity index, ratio of IC50 for cytotoxicity against bovine MDBK cells to IC50 for Trypanocidal activity against Trypanosoma evansi.
Data set [3] deals with Trypanosoma brucei brucei. Kind of data set: Trypanocidal activity against Trypanosoma brucei brucei assessed as reduction in intracellular ATP production incubated for 72 hrs by CellTiter-Glo luminescent cell viability assay. It counts as functional, organism-based. The method, boiled down: (§1)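 Bloodstream trypanosomes in 96-well culture were exposed to compound in 5-fold serial dilutions from 25 µg/mL to 1.6 ng/mL for 72 h. Seeding and temperature: T. b. brucei, T. b. gambiense and T. b. rhodesiense at 5×10^3 cells/mL and 37 °C; T. evansi at 1×10^4 cells/mL and 37 °C; T. congolense at 2×10^5 cells/mL and 33 °C. Viability was read as intracellular ATP by CellTiter-Glo luminescence. Three replicates; IC50 calculated.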
A general note: In ATP-based viability assays light output follows the ATP content of the culture.

A short description of data set [4]: Selectivity index, ratio of IC50 for cytotoxicity against bovine MDBK cells to IC50 for Trypanocidal activity against Trypanosoma brucei brucei. Conditions: cattle.
In data set [5] the test system is Trypanosoma brucei gambiense. Kind of data set: Trypanocidal activity against Trypanosoma brucei gambiense assessed as reduction in intracellular ATP production incubated for 72 hrs by CellTiter-Glo luminescent cell viability assay. It counts as functional, organism-based. An outline of the steps:
as §1

Data set [6] has as its system Trypanosoma brucei rhodesiense. In words: Trypanocidal activity against Trypanosoma brucei rhodesiense assessed as reduction in intracellular ATP production incubated for 72 hrs by CellTiter-Glo luminescent cell viability assay. It counts as functional, organism-based. The method, boiled down: as §1
Data set [7] can be described thus: Selectivity index, ratio of IC50 for cytotoxicity against bovine MDBK cells to IC50 for Trypanocidal activity against Trypanosoma congolense.
Data set [8] is described as follows: Selectivity index, ratio of IC50 for cytotoxicity against bovine MDBK cells to IC50 for Trypanocidal activity against Trypanosoma brucei gambiense. Conditions: cattle.
In the next data set the test system is MDBK cells (Bos taurus). Kind of data set: Cytotoxicity against bovine MDBK cells assessed as reduction in cell viability incubated for 72 hrs by CCK8 assay.
A further data set has as its system Trypanosoma evansi. In words: Trypanocidal activity against Trypanosoma evansi assessed as reduction in intracellular ATP production incubated for 72 hrs by CellTiter-Glo luminescent cell viability assay. In kind it is functional, organism-based. The method, boiled down: as §1
A further data set relates to Trypanosoma congolense. In words: Trypanocidal activity against Trypanosoma congolense assessed as reduction in intracellular ATP production incubated for 72 hrs by CellTiter-Glo luminescent cell viability assay. In kind it is functional, organism-based. The method, boiled down:
as §1

pIC50: −log10 of the molar value. Bounds are passed on as bounds.

For the compound `CCCOc1ccccc1-c1cnc(-c2cccc(OC)c2OC)o1`, the selectivity ratio in data set [1] was > 11; in data set [2], > 10; in [4] it was > 15; in data set [7], > 39; in [8], > 10. Also, the pIC50 was 4.69 in [3]; 4.55 in data set [5]; 4.57 in [6]; < 3.53 in the data set on MDBK cells (Bos taurus); 4.55 in the data set with Trypanosoma evansi; 5.12 in the data set on Trypanosoma congolense.

Regarding `Oc1ccccc1-c1cnc(-c2cccc(O)c2O)o1`, the selectivity ratio in [1] is 2.5; in [2], 1.5; in data set [4] it was 0.77; in [7], 6.3; in data set [8], 0.52. For the same compound, the negative logarithm of the IC50 (pIC50) in [3] was 5.04; in data set [5], 4.87; in [6], 5.55; with MDBK cells (Bos taurus), 5.15; in the data set with Trypanosoma evansi, 5.33; in the data set on Trypanosoma congolense, 5.96.

For the compound `COc1cccc(-c2ncc(-c3ccccc3N)o2)c1OC`, the selectivity ratio in data set [1] worked out at 0.77; in data set [2] it was 0.45; in [4], 0.8; in data set [7] it was 5.2; in data set [8], 1. For the same compound, the negative logarithm of the IC50 (pIC50) was 4.22 in data set [3]; 4.34 in data set [5]; 4.21 in data set [6]; 4.32 with MDBK cells (Bos taurus); 3.98 with Trypanosoma evansi; 5.04 with Trypanosoma congolense.

Take `CC(=O)Oc1ccccc1-c1cnc(-c2cccc(OC(C)=O)c2OC(C)=O)o1`: the selectivity ratio in data set [1] amounted to 2.1; in data set [2], 0.96; in [4] it was 1.2; in [7], 6.6; in data set [8], 0.82. Moreover, the negative logarithm of the IC50 (pIC50) is 5.34 in [3]; 5.19 in data set [5]; 5.60 in [6]; 5.28 in the data set with MDBK cells (Bos taurus); 5.25 with Trypanosoma evansi; 6.10 in the data set with Trypanosoma congolense.

With `COc1cccc(-c2cnc(-c3cccc(OC)c3)o2)c1`, the selectivity ratio in data set [1] is > 5.3; in data set [2], > 6.6; in data set [4], > 5.7; in [7], > 17; in [8] it was > 5.3. Also, the pIC50 in data set [3] was 4.21; in data set [5], 4.17; in data set [6] it was 4.18; in the data set on MDBK cells (Bos taurus) it was < 3.45; with Trypanosoma evansi, 4.27; with Trypanosoma congolense, 4.67.

For the compound `COc1ccccc1-c1cnc(-c2cccc(OC)c2OC)s1`, the selectivity ratio in data set [1] was determined as 3.9; in data set [2] it was 3.7; in data set [4], 3.6; in data set [7], 20; in data set [8], 3.6. Moreover, the negative logarithm of the IC50 (pIC50) is 4.49 in data set [3]; 4.50 in [5]; 4.53 in data set [6]; 3.94 in the data set with MDBK cells (Bos taurus); 4.51 with Trypanosoma evansi; 5.24 in the data set on Trypanosoma congolense.

Regarding `COc1cccc(-c2ncc(-c3ccccc3OC)o2)c1`, the selectivity ratio in data set [1] is < 1.8; in data set [2], < 1.8; in data set [4], < 1.8; in [7], 24; in data set [8], < 1.8. In addition, the negative logarithm of the IC50 (pIC50) in data set [3] was < 4.05; in data set [5], < 4.05; in data set [6], < 4.05; in the data set with MDBK cells (Bos taurus), 3.79; in the data set on Trypanosoma evansi, < 4.05; with Trypanosoma congolense, 5.17.

Regarding `COc1cccc(-c2ncc(-c3ccc(OC)c(OC)c3OC)o2)c1OC`, the selectivity ratio in [1] came out at 1.5; in data set [2] it was 1.7; in [4], 1.5; in [7], 4.2; in [8], 1.6. The pIC50 in data set [3] is 4.19; in [5], 4.20; in data set [6] it was 4.19; in the data set on MDBK cells (Bos taurus) it was 4.00; in the data set on Trypanosoma evansi, 4.22; with Trypanosoma congolense, 4.63.

As to `COc1ccc(-c2cnc(-c3ccc(OC)c(OC)c3OC)o2)c(OC)c1OC`, the selectivity ratio in data set [1] came out at 1.3; in data set [2] it was 0.66; in data set [4] it was 1.1; in [7], 2.4; in [8], 0.98. Also, the pIC50 in [3] was 4.42; in data set [5], 4.39; in data set [6], 4.50; with MDBK cells (Bos taurus), 4.40; in the data set with Trypanosoma evansi, 4.22; with Trypanosoma congolense, 4.79.

Regarding `CC(=O)Oc1ccc(OC(C)=O)c(-c2cnc(-c3cc(OC(C)=O)ccc3OC(C)=O)o2)c1`, the selectivity ratio was found to be 0.63 in data set [1]; 0.67 in data set [2]; 0.85 in [4]; 1.8 in data set [7]; 0.6 in data set [8]. Moreover, the negative-log IC50 (pIC50) in data set [3] is 4.45; in data set [5], 4.30; in data set [6], 4.32; in the data set with MDBK cells (Bos taurus) it was 4.52; in the data set on Trypanosoma evansi, 4.35; in the data set on Trypanosoma congolense, 4.77.

`Oc1ccc(O)c(-c2cnc(-c3ccccc3)o2)c1`: the selectivity ratio in data set [1] was 0.42; in data set [2], 0.61; in data set [4], 0.36; in data set [7], 1.6; in data set [8], 0.42. In addition, the pIC50 in data set [3] was 4.69; in data set [5] it was 4.75; in data set [6] it was 4.74; with MDBK cells (Bos taurus) it was 5.12; in the data set on Trypanosoma evansi it was 4.91; in the data set on Trypanosoma congolense, 5.33.

As to `COc1cccc(-c2cnc(-c3ccc(OC)c(OC)c3OC)o2)c1OC`, the selectivity ratio in [1] was > 4.2; in data set [2] it was > 14; in data set [4] it was > 4.2; in data set [7], > 5.3; in [8] it was > 4.3. For the same compound, the pIC50 in data set [3] is 4.19; in [5], 4.20; in [6], 4.19; in the data set on MDBK cells (Bos taurus), < 3.57; in the data set on Trypanosoma evansi, 4.70; with Trypanosoma congolense, 4.29.

Take `CC(=O)Oc1ccc(OC(C)=O)c(-c2ncc(-c3ccccc3OC(C)=O)o2)c1`: the selectivity ratio was 1.1 in data set [1]; 1.9 in data set [2]; 1.9 in [4]; 4.4 in data set [7]; 1.2 in [8]. Moreover, the pIC50 in data set [3] is 4.47; in data set [5] it was 4.26; in [6] it was 4.25; with MDBK cells (Bos taurus) it was 4.19; in the data set with Trypanosoma evansi, 4.47; in the data set on Trypanosoma congolense, 4.84.

With `COc1cccc(-c2ncc(-c3ccccc3)o2)c1OC`, the selectivity ratio in data set [1] was 0.48; in data set [2] it was 0.68; in [4] it was 0.47; in [7], 10; in data set [8], 0.48. The pIC50 in [3] was 4.06; in data set [5] it was 4.07; in data set [6], 4.08; in the data set with MDBK cells (Bos taurus), 4.39; in the data set on Trypanosoma evansi, 4.23; in the data set on Trypanosoma congolense, 5.40.

Consider `COc1ccccc1-c1nnc(-c2cccc(OC)c2OC)o1`, for which the selectivity ratio in data set [1] was determined as 2.4; in data set [2] it was 4.3; in data set [4], 2.4; in data set [7], 12; in [8], 2.4. The negative logarithm of the IC50 (pIC50) was 4.88 in data set [3]; 4.88 in [5]; 4.87 in [6]; 4.49 in the data set with MDBK cells (Bos taurus); 5.12 in the data set on Trypanosoma evansi; 5.57 with Trypanosoma congolense.

In the case of `COc1ccc(-c2ncc(-c3ccccc3OC)o2)c(OC)c1`, the selectivity ratio in data set [1] was determined as 1; in [2], 0.91; in data set [4], 0.79; in data set [7] it was 3.9; in [8] it was 1.7. The pIC50 in data set [3] was 4.12; in data set [5], 4.45; in [6], 4.23; with MDBK cells (Bos taurus), 4.23; with Trypanosoma evansi, 4.19; with Trypanosoma congolense, 4.82.

`COc1ccc(OC)c(-c2cnc(-c3ccccc3OC)o2)c1`: the negative-log IC50 (pIC50) in [3] was < 4.10; in data set [5], 4.65; in data set [6], < 4.10; in the data set on MDBK cells (Bos taurus) it was < 3.49; in the data set on Trypanosoma evansi it was < 4.10; with Trypanosoma congolense it was 5.37. Moreover, the figures for the selectivity ratio in data set [7] and in data set [8] were > 75 and > 14, respectively.
